Experimental data published in ChEMBL document CHEMBL4145441, “Discovery of N-(5-((5-chloro-4-((2-(isopropylsulfonyl)phenyl)amino)pyrimidin-2-yl)amino)-4-methoxy-2-(4-methyl-1,4-diazepan-1-yl)phenyl)acrylamide (CHMFL-ALK/EGFR-050) as a potent ALK/EGFR dual kinase inhibitor capable of overcoming a variety of ALK/EGFR associated drug resistant mutants in NSCLC” (Eur J Med Chem, 2017).
Calls of active or inactive are those of the source. The calls are words filed in the database; no cut-off is given here.

Legend:
[1] = test system: ALK tyrosine kinase receptor (Homo sapiens), Q9UM73 [G1202R]
[2] = biological target: T1, ALK tyrosine kinase receptor (Homo sapiens, UniProt Q9UM73); assay: Inhibition of ALK phosphorylation at Tyr1604 residue in human NCI-H3122 cells harboring EML4-fused ALK at 100 nM after 2 hrs by immunoblot method; format: cell-based
[3] = biological target: ALK tyrosine kinase receptor (Homo sapiens, UniProt Q9UM73, L1196M); assay: Inhibition of recombinant human N-terminal GST/His6-fused ALK L1196M mutant expressed in Sf9 insect cells using Tyr 1 peptide as substrate after 1 hr by Z-LYTE assay
[4] = biological target: T2, Epidermal growth factor receptor (Homo sapiens, UniProt P00533); assay: Inhibition of TEL-fused EGFR (unknown origin) expressed in mouse BAF3 cells assessed as decrease in cell proliferation after 72 hrs by CellTiter-Glo assay; format: cell-based
A549 [5] = assay: Induction of apoptosis in human A549 cells assessed as increase in cleaved PARP expression level up to 1 uM after 24 hrs by Western blot method; format: functional, cell-based
[6] = Oral bioavailability in Sprague-Dawley rat at 10 mg/kg; format: ADME, organism-based; conditions: in vivo
Procedure, shortened: (§1)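 Pharmacokinetics in rats given a single dose either intravenously at 1 mg/kg or orally at 10 mg/kg. Plasma parameters derived include AUC0-t, AUC0-∞, MRT(0-t), Cmax, Tmax, T1/2 and oral F (%).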

[7] = AUC (0 to t) in Sprague-Dawley rat at 10 mg/kg, po; format: ADME, organism-based; conditions: in vivo
Procedure, shortened: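 Rats dosed once intravenously at 1 mg/kg or orally at 10 mg/kg. Plasma exposure parameters derived: AUC0-t, AUC0-∞, MRT(0-t), Cmax, Tmax, T1/2 and oral bioavailability (F%). Values reported as mean ± spread.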

NCI-H1975 [8] = assay: Antitumor activity against human NCI-H1975 cells xenografted in nu/nu mouse assessed as tumor growth inhibition at 20 mg/kg, po qd administered for 21 days; conditions: 504 h, read-out: TGI
Homo sapiens [9] = species on record: Homo sapiens; assay: Selectivity index, ratio of IC50 for recombinant human GST-tagged EGFR L858R mutant to IC50 for recombinant human GST-tagged EGFR L858R/T790M mutant
NCI-H1355 = assay: Antiproliferative activity against human NCI-H1355 cells harboring wild-type EGFR after 72 hrs by CellTiter-Glo assay; format: functional; conditions: NCI-H1355, 72 h
NCI-H1975 [10] = assay: Antitumor activity against human NCI-H1975 cells xenografted in nu/nu mouse assessed as tumor growth inhibition at 40 mg/kg, po qd administered for 21 days; conditions: 504 h, read-out: TGI
[11] = Antiproliferative activity against CHL cells after 72 hrs by CellTiter-Glo assay; format: cell-based, Cricetulus griseus; conditions: chinese hamster
[12] = biological target: T2, Epidermal growth factor receptor; assay: Inhibition of recombinant human wild-type His-tagged EGFR expressed in mammalian expression system using Tyr 4 peptide as substrate after 1 hr in presence of ATP by Z-LYTE kinase assay
NCI-H3122 [13] = assay: Antitumor activity against human NCI-H3122 cells xenografted in nu/nu mouse assessed as tumor growth inhibition at 10 mg/kg, po qd administered for 28 days; format: functional; conditions: 672 h, read-out: TGI
NCI-H3122 [14] = assay: Induction of apoptosis in human NCI-H3122 cells assessed as increase in cleaved caspase-3 expression level at 300 nM after 24 hrs by Western blot method; format: functional, cell-based
[15] = Tmax in Sprague-Dawley rat at 1 mg/kg, iv; format: ADME, organism-based; conditions: in vivo
Procedure, shortened: as §1

Mus musculus = assay: Toxicity in nu/nu mouse xenografted with human NCI-H1975 cells assessed as change in body weight at 10 to 40 mg/kg, po qd administered for 21 days; conditions: in vivo, 504 h
[16] = biological target: T2, Epidermal growth factor receptor; assay: Inhibition of EGFR in human PC9 cells assessed as inhibition of ERK-1/2 phosphorylation at Thr202/Tyr204 residues at 30 nM after 4 hrs by immunoblotting method; format: cell-based
[17] = biological target: T1, ALK tyrosine kinase receptor; assay: Reversible inhibition of ALK phosphorylation at Tyr1604 residue in human NCI-H3122 cells at 30 to 300 nM measured 1 to 24 hrs post compound wash out by immunoblotting method; format: cell-based
NCI-H3122 [18] = assay: Antitumor activity against human NCI-H3122 cells xenografted in po dosed nu/nu mouse assessed as decrease in cell proliferation administered for 28 days by Ki67 staining-based immunohistochemical analysis; format: functional, organism-based
NCI-H2228 = assay: Antiproliferative activity against human NCI-H2228 cells harboring EML4-fused ALK varian3 after 72 hrs by CellTiter-Glo assay; format: functional; conditions: NCI-H2228, 72 h
PC-9 = assay: Induction of apoptosis in human PC9 cells assessed as increase in cleaved caspase-3 expression level at 300 nM to 1 uM after 24 hrs by Western blot method; format: functional, cell-based
A549 [19] = assay: Induction of apoptosis in human A549 cells assessed as increase in cleaved caspase-3 expression level up to 1 uM after 24 hrs by Western blot method; format: functional, cell-based
Homo sapiens [20] = species on record: Homo sapiens; assay: Selectivity ratio of GI50 for inhibition of TEL-fused EGFR C797S mutant (unknown origin) expressed in mouse BAF3 cells assessed as decrease in cell proliferation to GI50 for TEL-fused EGFR (unknown origin) expressed in mouse BAF3 cells assessed as decrease in cell proliferation; format: cell-based
[21] = biological target: T2, Epidermal growth factor receptor; assay: Inhibition of EGFR in human A549 cells assessed as reduction in EGF-induced P70S6K phosphorylation at Thr389 residue up to 3 uM after 4 hrs by immunoblotting method; format: cell-based

T2 sequence (P00533 whole entry, the tested form may be a part): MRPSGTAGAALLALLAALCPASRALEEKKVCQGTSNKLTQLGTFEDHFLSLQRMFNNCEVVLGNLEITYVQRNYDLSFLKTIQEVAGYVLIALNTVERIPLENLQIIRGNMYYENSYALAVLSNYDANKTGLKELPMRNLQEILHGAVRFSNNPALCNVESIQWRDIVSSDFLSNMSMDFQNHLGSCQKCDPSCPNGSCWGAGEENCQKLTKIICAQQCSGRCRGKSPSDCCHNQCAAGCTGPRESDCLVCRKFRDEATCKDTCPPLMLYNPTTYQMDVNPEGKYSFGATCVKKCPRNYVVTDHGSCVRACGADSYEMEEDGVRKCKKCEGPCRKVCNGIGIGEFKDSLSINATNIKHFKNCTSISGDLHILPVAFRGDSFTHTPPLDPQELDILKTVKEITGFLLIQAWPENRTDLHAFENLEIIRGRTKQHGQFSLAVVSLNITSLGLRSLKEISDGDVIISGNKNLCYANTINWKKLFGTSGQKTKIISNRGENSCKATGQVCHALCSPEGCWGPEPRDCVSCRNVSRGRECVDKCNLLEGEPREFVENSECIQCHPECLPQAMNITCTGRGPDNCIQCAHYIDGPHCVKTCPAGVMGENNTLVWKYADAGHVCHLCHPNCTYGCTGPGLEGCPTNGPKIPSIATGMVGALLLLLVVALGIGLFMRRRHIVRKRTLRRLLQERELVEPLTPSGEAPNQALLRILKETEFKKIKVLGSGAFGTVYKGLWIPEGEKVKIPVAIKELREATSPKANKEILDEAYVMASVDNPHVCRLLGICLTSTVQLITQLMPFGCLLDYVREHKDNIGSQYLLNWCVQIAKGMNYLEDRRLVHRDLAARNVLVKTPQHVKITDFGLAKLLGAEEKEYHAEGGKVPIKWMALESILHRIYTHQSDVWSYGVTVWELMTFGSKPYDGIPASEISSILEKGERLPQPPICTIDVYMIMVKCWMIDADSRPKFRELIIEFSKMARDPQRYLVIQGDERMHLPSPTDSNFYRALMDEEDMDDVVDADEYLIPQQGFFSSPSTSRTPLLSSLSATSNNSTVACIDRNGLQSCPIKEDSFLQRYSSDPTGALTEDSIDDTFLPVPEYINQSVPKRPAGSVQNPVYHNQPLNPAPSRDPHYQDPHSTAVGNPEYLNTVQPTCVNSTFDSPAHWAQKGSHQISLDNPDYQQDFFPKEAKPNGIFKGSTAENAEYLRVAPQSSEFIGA
T1 sequence (Q9UM73 19-1620 limits assumed): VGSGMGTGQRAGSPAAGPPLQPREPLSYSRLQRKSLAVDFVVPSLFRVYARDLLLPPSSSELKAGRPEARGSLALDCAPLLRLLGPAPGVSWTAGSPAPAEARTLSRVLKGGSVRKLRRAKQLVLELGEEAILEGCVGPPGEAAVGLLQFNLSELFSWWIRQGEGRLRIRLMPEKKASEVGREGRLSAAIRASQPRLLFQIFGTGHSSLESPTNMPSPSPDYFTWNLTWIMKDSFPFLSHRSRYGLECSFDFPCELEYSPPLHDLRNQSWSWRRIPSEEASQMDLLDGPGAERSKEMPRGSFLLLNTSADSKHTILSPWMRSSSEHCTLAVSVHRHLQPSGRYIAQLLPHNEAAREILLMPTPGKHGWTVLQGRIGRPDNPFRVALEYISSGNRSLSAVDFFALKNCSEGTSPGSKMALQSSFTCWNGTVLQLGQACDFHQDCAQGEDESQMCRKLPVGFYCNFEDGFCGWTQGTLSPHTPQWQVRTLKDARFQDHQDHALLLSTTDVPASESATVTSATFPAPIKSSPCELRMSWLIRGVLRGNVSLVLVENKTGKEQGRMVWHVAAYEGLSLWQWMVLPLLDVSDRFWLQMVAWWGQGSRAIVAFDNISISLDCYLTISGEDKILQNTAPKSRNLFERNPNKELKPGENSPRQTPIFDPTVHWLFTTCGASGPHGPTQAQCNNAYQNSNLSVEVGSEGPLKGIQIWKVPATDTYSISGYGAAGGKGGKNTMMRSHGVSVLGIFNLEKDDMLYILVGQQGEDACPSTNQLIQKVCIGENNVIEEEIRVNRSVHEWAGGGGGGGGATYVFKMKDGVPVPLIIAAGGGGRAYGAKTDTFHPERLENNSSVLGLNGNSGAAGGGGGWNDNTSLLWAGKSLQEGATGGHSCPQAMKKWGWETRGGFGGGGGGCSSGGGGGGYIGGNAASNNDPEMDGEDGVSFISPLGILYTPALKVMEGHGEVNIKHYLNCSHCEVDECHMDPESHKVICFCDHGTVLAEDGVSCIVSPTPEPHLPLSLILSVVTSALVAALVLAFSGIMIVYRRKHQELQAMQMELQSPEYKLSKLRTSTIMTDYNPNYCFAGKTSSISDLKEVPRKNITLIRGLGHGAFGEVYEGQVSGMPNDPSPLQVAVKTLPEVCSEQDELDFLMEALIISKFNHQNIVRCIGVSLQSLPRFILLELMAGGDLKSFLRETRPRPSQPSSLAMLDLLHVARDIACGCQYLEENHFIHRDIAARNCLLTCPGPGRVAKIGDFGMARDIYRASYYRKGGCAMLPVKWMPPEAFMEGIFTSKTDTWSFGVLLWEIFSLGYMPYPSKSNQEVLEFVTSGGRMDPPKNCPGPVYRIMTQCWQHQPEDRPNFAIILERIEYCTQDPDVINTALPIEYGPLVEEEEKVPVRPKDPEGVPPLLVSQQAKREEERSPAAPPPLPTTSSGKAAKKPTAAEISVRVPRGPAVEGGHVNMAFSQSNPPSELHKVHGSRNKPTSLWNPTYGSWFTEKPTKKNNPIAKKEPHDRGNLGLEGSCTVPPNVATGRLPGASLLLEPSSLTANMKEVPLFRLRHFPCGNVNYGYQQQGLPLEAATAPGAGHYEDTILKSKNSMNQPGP
Sequence of ALK tyrosine kinase receptor (Homo sapiens), Q9UM73 [G1202R] (Q9UM73 whole entry G1202R, the tested form may be a part): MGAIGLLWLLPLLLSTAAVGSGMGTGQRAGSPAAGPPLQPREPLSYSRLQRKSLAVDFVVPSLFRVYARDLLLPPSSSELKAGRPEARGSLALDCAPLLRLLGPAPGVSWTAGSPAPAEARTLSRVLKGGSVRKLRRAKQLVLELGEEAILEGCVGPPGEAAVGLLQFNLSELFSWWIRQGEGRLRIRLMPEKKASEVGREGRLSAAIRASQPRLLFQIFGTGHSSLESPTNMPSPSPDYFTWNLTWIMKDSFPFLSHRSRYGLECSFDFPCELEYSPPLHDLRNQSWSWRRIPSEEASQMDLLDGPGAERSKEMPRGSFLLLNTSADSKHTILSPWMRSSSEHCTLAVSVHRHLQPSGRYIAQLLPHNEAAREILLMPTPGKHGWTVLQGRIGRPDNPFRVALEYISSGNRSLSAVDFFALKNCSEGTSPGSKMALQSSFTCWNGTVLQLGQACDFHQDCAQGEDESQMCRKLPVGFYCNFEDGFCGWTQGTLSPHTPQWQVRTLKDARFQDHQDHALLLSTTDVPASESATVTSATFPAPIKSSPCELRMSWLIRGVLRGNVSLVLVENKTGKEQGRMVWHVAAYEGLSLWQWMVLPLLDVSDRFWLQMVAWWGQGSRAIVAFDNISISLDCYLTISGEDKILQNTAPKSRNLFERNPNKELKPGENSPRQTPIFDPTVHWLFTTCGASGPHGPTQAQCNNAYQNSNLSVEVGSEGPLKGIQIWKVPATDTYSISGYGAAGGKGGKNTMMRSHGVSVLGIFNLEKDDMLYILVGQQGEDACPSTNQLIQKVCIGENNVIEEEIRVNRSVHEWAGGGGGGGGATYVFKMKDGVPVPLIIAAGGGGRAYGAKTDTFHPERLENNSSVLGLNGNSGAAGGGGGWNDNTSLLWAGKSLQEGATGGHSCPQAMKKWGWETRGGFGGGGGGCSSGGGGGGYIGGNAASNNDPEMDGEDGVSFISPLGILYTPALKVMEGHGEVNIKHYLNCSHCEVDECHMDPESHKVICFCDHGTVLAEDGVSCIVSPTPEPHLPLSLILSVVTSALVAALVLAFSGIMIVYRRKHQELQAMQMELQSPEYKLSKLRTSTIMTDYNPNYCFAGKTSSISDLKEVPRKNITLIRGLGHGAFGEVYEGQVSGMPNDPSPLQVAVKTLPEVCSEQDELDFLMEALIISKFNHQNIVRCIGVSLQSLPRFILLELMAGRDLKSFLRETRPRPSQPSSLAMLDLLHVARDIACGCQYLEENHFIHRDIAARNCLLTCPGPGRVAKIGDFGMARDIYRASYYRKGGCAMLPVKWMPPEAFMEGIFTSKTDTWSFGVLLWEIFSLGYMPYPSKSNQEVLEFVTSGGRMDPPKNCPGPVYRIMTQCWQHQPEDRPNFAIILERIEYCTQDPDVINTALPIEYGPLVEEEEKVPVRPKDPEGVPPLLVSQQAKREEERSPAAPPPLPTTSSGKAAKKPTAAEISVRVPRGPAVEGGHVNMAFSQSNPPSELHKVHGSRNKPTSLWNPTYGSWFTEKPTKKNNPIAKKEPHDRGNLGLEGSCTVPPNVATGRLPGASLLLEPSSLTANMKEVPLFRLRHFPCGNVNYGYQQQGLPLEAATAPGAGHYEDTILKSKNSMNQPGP
Sequence of ALK tyrosine kinase receptor (Homo sapiens, UniProt Q9UM73, L1196M) (Q9UM73 19-1620 L1196M limits assumed): as the sequence (Q9UM73 19-1620 limits assumed) above, with L1178M counted along it

For `C=CC(=O)Nc1cc(Nc2ncc(Cl)c(Nc3ccccc3S(=O)(=O)C(C)C)n2)c(OC)cc1N1CCCN(C)CC1`, the GI50 [1] was 460 nM, the inhibition [2] was “Active” and the IC50 [3] was 0.59 nM. The GI50 [4] was 16 nM, the Activity (A549 [5]) was “inactive” and the bioavailability [6] was 16.1%. The AUC(0-t) [7] was 1140 ng·h/mL, the inhibition in vivo at 20 mg/kg (NCI-H1975 [8]) was 96% and the Ratio IC50 (Homo sapiens [9]) was 20 to 30. It also gave a GI50 (NCI-H1355) of 1400 nM, an inhibition in vivo at 40 mg/kg (NCI-H1975 [10]) of 99% and a GI50 at 72 h [11] of 3500 nM. For the same compound, the IC50 [12] was 108 nM, the inhibition in vivo at 10 mg/kg (NCI-H3122 [13]) was 10.8% and the Activity (NCI-H3122 [14]) was “Active”. The Tmax [15] was 1.02 min, the Activity (Mus musculus) was “Non-Toxic” and the inhibition [16] was “Active”. For the same compound, the inhibition [17] was “Active”, the Activity (NCI-H3122 [18]) was “Dose-dependent effect” and the GI50 (NCI-H2228) was 28 nM. For the same compound, the Activity (PC-9) was “Active”, the Activity (A549 [19]) was “inactive” and the RatioGI50 (Homo sapiens [20]) was 15. The inhibition [21] was “inactive”.
